Results reported in ChEMBL document CHEMBL1828498, “Identification and characterization of a novel integrin-linked kinase inhibitor” (J Med Chem, 2011).
Activity calls are given as the source filed them. The calls are words filed in the database; no cut-off is given here.

Legend:
Mus musculus [1] = assay: Decrease in phosphorylation of HER2 in human PC3 cells xenografted nude mouse tumor lysate at 25 mg/kg, po administered for 35 days by Western blot analysis; assay type: functional, organism-based; design: dose 25 mg/kg; conditions: Neoplasm, PC-3
In short: (§1)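 Male NCr athymic nude mice, 5–7 weeks, with s.c. PC-3 xenografts (0.5 × 10^6 cells in 50% Matrigel), dosed by oral gavage once daily for 35 days. Vehicle 0.5% methylcellulose, 0.1% Tween 80 in water, 10 μL/g. Tumors snap-frozen at sacrifice; three tumors per group immunoblotted.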

[2] = target: Rapamycin-insensitive companion of mTOR (Homo sapiens) (UniProt Q6R327); assay: Inhibition of mTORC2 in human PC3 cells assessed as PKCalpha phosphorylation by Western blot analysis; assay type: cell-based; conditions: PC-3
Rapamycin-insensitive companion of mTOR (Homo sapiens), sequence (Q6R327 whole entry): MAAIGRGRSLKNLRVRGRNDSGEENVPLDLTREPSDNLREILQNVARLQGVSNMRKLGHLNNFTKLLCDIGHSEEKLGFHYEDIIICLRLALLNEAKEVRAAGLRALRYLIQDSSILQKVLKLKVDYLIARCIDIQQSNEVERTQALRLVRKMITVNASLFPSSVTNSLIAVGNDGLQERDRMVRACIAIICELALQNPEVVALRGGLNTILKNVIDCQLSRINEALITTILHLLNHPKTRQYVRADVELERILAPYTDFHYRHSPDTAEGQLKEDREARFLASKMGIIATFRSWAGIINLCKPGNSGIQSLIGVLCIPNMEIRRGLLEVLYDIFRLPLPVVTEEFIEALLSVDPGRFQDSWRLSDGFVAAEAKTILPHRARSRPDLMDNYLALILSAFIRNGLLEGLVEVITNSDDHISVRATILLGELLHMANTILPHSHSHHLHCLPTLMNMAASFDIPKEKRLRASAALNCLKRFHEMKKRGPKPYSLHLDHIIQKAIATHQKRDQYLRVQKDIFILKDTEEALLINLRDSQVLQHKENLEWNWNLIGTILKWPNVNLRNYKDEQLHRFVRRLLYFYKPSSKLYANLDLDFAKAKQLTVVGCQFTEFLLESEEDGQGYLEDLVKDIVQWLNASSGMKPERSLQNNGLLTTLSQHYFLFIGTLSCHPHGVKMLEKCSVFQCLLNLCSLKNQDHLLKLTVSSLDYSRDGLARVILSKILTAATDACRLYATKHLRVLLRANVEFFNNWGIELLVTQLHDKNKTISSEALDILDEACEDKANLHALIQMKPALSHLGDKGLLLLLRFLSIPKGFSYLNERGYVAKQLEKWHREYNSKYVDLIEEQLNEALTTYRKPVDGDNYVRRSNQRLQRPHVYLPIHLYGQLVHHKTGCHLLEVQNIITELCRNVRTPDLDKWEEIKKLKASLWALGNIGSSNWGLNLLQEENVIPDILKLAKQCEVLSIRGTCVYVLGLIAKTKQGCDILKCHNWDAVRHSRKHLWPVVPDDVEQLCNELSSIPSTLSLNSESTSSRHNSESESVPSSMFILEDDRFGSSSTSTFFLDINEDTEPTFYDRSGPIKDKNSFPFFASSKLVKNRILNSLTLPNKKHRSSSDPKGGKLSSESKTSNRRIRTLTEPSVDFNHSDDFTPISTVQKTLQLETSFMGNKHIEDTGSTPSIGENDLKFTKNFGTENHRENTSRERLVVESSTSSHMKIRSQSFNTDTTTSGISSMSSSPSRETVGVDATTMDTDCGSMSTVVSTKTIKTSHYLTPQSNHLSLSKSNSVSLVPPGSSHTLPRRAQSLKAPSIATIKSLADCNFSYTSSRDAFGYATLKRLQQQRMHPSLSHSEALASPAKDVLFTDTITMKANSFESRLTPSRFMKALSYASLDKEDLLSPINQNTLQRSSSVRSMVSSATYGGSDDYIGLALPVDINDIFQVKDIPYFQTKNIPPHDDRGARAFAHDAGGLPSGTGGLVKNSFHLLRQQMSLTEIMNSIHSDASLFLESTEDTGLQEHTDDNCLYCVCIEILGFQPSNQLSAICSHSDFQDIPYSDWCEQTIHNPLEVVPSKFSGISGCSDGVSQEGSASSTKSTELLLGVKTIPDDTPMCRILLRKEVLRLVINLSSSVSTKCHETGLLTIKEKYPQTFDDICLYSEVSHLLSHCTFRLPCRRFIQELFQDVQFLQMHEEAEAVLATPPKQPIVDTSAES
In short: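 Cells exposed 24 h in 5% FBS medium, final DMSO 0.1%; lysed in 1% SDS/10 mM EDTA/50 mM Tris pH 8.1, equal protein on SDS-PAGE, nitrocellulose, primary antibody 1:1000 at 4°C for 2 h, HRP secondary 1:5000, ECL detection; blots representative of three independent experiments.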

PC-3 [3] = assay: Induction of apoptosis in human PC3 cells assessed as early apoptotic cells at 2 uM by annexin V/PI staining (reference value: 5.6%); assay type: functional
Mus musculus [4] = assay: Decrease in phosphorylation of MLC in human PC3 cells xenografted nude mouse tumor lysate at 25 mg/kg, po administered for 35 days by Western blot analysis; assay type: functional, organism-based; design: dose 25 mg/kg; conditions: Neoplasm, PC-3; in short: as §1
Mus musculus [5] = assay: Toxicity in nude mouse assessed as weight loss at 25 mg/kg, po administered for 35 days; assay type: organism-based; design: dose 25 mg/kg, route oral; conditions: in vivo, 840 h
In short: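 Male NCr nude mice bearing s.c. PC-3 tumors, dosed once daily by oral gavage in 0.5% methylcellulose/0.1% Tween 80 vehicle, 10 μL/g, for 35 days; body weight recorded weekly.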

SK-BR-3 [6] = assay: Reduction in HER2 concentration in human SKBR3 cells expressing constitutively active ILK after 24 hrs by Western blot analysis; assay type: functional, cell-based
In short: (§2)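 PC-3 versus stable PC-3/CA-ILK, or SKBR3 versus transient SKBR3/CA-ILK (electroporation, used 48 h after), treated 24 h in 5% FBS medium; immunoblotting with ECL; representative of three experiments.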

[7] = target: T1, Scaffold protein ILK (Homo sapiens) (UniProt Q13418); assay: Inhibition of ILK in human MDA-MB-231 cells assessed as decrease in GSK3-beta phosphorylation by Western blot analysis; assay type: cell-based
T1 sequence (whole entry): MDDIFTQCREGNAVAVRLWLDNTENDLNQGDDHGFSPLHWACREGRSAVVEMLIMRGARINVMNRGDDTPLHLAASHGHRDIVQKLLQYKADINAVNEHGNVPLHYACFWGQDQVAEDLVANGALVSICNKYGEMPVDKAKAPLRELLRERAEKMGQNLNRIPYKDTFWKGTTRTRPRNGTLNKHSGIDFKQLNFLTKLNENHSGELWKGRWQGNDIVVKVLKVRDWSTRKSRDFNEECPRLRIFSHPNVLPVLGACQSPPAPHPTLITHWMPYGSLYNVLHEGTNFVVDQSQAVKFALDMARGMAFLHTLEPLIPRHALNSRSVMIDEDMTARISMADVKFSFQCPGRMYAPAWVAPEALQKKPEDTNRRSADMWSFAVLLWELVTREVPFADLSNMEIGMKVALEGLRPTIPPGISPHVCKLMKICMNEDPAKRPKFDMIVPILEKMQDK
In short: (§3)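 PC-3 and MDA-MB-231 cells exposed 24 h in 5% FBS medium across a concentration series. Phospho-GSK3β (Ser9) and phospho-MLC (Thr18/Ser19) detected by immunoblot: SDS lysis, primary 1:1000 at 4°C for 2 h, HRP secondary, ECL. Representative of three experiments.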

[8] = target: T1, Scaffold protein ILK (Homo sapiens); assay: Inhibition of ILK in human PC3 cells assessed as decrease in phosphorylated ERK1/2 concentration by Western blot analysis; assay type: cell-based; conditions: PC-3
In short: (§4)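 PC-3 cells exposed to graded concentrations for 24 h in 5% FBS medium. Immunoblotting for phospho-Tyr397-FAK, ERK1/2, p38 and JNK. Lysis in 1% SDS buffer, primary antibody 1:1000 at 4°C for 2 h, ECL. Three independent experiments.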

[9] = target: Focal adhesion kinase 1 (Homo sapiens) (UniProt Q05397); assay: Inhibition of FAK in human PC3 cells assessed as decrease in auto-phosphorylation at Tyr-397 by Western blot analysis; assay type: cell-based; conditions: PC-3; in short: as §4
Focal adhesion kinase 1 (Homo sapiens), sequence (Q05397 2-1052 limits assumed): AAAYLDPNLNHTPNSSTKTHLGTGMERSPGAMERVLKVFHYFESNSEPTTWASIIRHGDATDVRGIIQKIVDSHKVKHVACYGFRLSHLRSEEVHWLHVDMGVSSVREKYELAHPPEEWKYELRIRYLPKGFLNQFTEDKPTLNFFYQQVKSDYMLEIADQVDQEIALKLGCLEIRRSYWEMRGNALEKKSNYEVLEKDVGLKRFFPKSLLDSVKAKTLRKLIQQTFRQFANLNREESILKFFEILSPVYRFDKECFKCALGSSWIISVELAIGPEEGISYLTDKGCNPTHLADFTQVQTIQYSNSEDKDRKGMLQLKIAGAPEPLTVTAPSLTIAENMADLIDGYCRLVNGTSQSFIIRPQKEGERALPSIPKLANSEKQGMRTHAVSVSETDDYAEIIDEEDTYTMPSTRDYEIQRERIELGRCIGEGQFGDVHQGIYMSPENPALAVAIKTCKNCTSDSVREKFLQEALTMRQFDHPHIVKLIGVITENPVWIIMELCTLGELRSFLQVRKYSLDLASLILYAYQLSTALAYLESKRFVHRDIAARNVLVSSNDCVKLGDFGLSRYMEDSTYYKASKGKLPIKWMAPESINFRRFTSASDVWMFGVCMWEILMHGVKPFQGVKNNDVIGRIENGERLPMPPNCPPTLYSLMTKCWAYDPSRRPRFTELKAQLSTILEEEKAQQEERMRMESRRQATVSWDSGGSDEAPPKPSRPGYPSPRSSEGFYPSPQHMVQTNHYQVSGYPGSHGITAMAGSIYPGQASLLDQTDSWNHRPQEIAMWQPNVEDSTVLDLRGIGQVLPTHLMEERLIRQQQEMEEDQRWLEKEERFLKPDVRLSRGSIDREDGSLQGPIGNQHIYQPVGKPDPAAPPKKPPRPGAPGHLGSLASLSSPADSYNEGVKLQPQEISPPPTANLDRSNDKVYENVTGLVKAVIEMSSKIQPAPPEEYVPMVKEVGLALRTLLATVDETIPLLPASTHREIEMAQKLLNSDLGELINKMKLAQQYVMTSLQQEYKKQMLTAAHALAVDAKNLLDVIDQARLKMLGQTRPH

[10] = target: Receptor-type tyrosine-protein kinase FLT3 (Homo sapiens) (UniProt P36888); assay: Inhibition of Flt3 at 5 uM assessed as remaining activity
Receptor-type tyrosine-protein kinase FLT3 (Homo sapiens), sequence (P36888 whole entry): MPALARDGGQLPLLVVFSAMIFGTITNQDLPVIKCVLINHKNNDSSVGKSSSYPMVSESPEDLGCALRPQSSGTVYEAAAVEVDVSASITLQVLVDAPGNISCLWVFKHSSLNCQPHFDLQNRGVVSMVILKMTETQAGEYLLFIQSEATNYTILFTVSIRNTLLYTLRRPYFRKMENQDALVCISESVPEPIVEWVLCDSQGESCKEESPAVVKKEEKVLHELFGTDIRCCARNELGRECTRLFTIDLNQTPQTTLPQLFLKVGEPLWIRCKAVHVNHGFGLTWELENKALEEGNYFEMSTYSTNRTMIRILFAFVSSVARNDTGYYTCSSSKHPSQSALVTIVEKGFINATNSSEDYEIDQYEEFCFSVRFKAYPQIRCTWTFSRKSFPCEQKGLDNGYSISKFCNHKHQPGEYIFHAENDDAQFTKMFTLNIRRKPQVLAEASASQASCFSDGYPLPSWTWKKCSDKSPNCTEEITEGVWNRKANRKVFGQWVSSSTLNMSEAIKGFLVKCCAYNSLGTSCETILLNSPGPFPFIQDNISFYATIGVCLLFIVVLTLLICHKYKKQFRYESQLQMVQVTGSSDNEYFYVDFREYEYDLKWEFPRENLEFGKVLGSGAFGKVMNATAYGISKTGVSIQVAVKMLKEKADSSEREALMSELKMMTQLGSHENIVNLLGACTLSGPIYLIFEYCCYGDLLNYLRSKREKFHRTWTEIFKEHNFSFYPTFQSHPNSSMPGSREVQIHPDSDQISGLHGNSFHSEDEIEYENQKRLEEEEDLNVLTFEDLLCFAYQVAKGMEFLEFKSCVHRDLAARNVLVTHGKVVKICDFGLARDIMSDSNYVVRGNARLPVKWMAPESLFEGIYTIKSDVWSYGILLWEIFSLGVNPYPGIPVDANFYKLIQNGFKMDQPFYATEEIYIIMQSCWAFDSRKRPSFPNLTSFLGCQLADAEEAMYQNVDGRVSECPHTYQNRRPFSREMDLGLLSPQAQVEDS
In short: (§5)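 Panel of 20 recombinant kinases, profiled by a commercial vendor.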

PC-3 [11] = assay: Induction of autophagy in human PC3 cells assessed as LC3-II conversion by Western blot analysis; assay type: functional, cell-based
In short: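 PC-3 cells treated 24 h in 5% FBS medium. Lysed in 1% SDS/10 mM EDTA/50 mM Tris pH 8.1, equal protein on SDS-PAGE, primary antibody 1:1000 at 4°C for 2 h, HRP secondary, ECL detection. Read-outs PARP cleavage and LC3-II conversion; blots representative of three experiments.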

[12] = target: T1, Scaffold protein ILK (Homo sapiens); assay: Inhibition of ILK in human PC3 cells assessed as decrease in GSK3-beta phosphorylation by Western blot analysis; assay type: cell-based; conditions: PC-3; in short: as §3
PC-3 [13] = assay: Induction of apoptosis in human PC3 cells assessed as late apoptotic cells at 4 uM by annexin V/PI staining (reference value: 9.8%); assay type: functional
PC-3 [14] = assay: Induction of apoptosis in human PC3 cells up to 2 uM after 48 hrs by flow cytometry; assay type: functional, cell-based
PC-3 [15] = assay: Cytotoxicity against human PC3 cells expressing Atg5 siRNA assessed as cell viability by MTT assay; assay type: functional, cell-based
In short: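 PC-3 cells electroporated with Atg5 siRNA (or control siRNA) and used 48 h after transfection. Treated 24 h in 5% FBS medium, 0.1% DMSO. Viability by MTT, 1 h at 37°C, absorbance 570 nm. Mean ± SD, n = 6.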

PC-3 [16] = assay: Reduction in HER2 concentration in human PC3 cells expressing constitutively active ILK after 24 hrs by Western blot analysis; assay type: functional, cell-based; in short: as §2
[17] = target: Cyclin-dependent kinase 1/cyclin B1 (Homo sapiens) (UniProt P06493+P14635); assay: Inhibition of CDK1/cyclin B at 5 uM assessed as remaining activity; assay type: protein-complex assay; in short: as §5
Cyclin-dependent kinase 1/cyclin B1 (Homo sapiens), sequence (P06493 whole entry, looked up): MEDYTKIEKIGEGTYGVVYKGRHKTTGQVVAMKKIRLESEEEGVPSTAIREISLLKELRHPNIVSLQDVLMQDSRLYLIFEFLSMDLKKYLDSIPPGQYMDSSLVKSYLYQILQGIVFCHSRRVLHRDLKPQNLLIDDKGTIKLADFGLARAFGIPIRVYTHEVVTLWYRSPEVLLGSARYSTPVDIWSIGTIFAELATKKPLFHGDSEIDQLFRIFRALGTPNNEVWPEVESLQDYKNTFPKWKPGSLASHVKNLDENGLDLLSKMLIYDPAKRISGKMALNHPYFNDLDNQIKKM
Cyclin-dependent kinase 1/cyclin B1 (Homo sapiens), sequence (P14635 whole entry, looked up): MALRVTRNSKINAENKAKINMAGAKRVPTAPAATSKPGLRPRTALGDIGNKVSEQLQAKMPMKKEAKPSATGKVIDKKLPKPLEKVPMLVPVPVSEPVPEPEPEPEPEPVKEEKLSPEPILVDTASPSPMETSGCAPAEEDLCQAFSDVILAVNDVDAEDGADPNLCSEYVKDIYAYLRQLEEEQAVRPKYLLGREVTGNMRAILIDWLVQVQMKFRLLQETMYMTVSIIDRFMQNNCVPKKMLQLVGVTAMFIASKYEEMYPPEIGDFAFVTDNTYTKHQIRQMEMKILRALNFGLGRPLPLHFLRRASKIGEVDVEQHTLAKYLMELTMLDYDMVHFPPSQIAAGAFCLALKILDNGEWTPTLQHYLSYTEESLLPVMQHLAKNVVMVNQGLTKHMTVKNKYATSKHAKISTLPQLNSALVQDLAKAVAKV

SK-BR-3 [18] = assay: Reduction in EGFR concentration in human SKBR3 cells expressing constitutively active ILK after 24 hrs by Western blot analysis; assay type: functional, cell-based; in short: as §2
PC-3 [19] = assay: Reduction in YB-1 mRNA expression in human PC3 cells expressing constitutively active ILK after 24 hrs by RT-PCR analysis; assay type: functional, cell-based
In short: (§6)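 PC-3, PC-3/CA-ILK, SKBR3 and SKBR3/CA-ILK cells treated 24 h in 5% FBS medium; total RNA from 1 × 10^6 cells by Trizol, 1 μg reverse-transcribed, then PCR with gene-specific primers and β-actin reference.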

SK-BR-3 [20] = assay: Reduction in HER2 mRNA expression in human SKBR3 cells expressing constitutively active ILK after 24 hrs by RT-PCR analysis; assay type: functional, cell-based; in short: as §6

inhibition [2]: inactive
inhibition [7]: Active
inhibition [8]: Dose-dependent effect
inhibition [9]: inactive
Activity [10]: 66%
inhibition [12]: Active
Activity [17]: 73%
SMILES: CNC(=O)CCc1cc(-c2ccc(-c3ccc(C(F)(F)F)cc3)cc2)n(-c2ccc(N3CCNCC3)cc2)n1
Activity (Mus musculus [1]): Active
Activity (PC-3 [3]): 7.1%
Activity (Mus musculus [4]): Active
Activity (Mus musculus [5]): Non-toxic
Activity (SK-BR-3 [6]): inactive
Activity (PC-3 [11]): Dose-dependent effect
Activity (PC-3 [13]): 19.1%
Activity (PC-3 [14]): inactive
Activity (PC-3 [15]): inactive
Activity (PC-3 [16]): inactive
Activity (SK-BR-3 [18]): inactive
Activity (PC-3 [19]): inactive
Activity (SK-BR-3 [20]): inactive
